Measurements published in PMC12667952 (bioRxiv, 2025).
“Also recorded” adds a separate entry of the source.

Legend:
hGlyT2^D633E = biological target: T1, hGlyT2^D633E (Homo sapiens, UniProt Q9Y345, D633E); type: cell-based
T1 sequence (Q9Y345 1-797 D633E): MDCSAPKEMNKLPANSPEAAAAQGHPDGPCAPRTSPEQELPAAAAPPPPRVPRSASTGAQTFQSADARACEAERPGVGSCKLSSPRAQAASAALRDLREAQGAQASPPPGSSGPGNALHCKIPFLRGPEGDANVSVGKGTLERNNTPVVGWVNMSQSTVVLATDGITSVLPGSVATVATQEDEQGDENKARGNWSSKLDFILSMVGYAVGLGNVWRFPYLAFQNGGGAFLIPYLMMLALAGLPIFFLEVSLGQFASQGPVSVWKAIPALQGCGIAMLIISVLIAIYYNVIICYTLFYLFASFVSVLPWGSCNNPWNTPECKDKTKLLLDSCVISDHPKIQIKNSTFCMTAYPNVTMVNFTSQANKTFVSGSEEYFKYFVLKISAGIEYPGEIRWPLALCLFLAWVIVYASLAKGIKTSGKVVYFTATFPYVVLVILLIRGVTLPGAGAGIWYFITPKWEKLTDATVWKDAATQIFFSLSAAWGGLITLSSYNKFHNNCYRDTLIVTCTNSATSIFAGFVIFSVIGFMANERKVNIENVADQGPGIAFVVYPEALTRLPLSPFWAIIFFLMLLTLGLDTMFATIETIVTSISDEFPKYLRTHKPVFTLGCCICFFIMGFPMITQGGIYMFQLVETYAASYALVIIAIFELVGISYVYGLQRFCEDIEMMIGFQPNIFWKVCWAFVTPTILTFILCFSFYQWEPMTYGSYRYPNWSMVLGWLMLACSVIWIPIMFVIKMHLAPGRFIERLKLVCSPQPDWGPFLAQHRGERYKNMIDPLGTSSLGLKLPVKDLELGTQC

CCI mice [1] = test: Mechanical allodynia; type: in vivo, mouse; settings: for Peak reduction of response rate to von Frey stimulus: 3 hours
Procedure, shortened: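 CCI mice tested 14 days after surgery. […] A single 0.4 g von Frey filament (about 15% response in naïve mice) applied to the left hind plantar surface until it bent. Response rate recorded after dosing.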

CCI mice [2] = test: Cold allodynia; type: in vivo, mouse; settings: for Peak reduction of response rate to acetone stimulus: by 2-hour time point
Procedure, shortened: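 CCI mice tested 14 days after surgery. […] Acetone-evoked cold allodynia scored before surgery, at t = 0 before dosing, and at 0.5, 1, 1.5, 2, 4 and 6 h. Expressed as % of maximal possible responses. Two-way ANOVA with Dunnett's test versus vehicle.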

mice = test: Grip strength test; type: in vivo, mouse; settings: 30 min post-injection
naïve, uninjured mice = test: Respiratory function by whole-body plethysmography; type: in vivo, mouse
Procedure, shortened: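 Whole-body plethysmography on naïve, uninjured mice in two parallel chambers linked to a pressure transducer. Mice briefly removed for injection, then returned. Breathing recorded for 5 min at 30, 60, 90, 120 and 180 min post-injection. Frequency, tidal volume and minute volume averaged and normalised to % baseline. […] Two-way ANOVA with Dunnett's test.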

[3] = biological target: serotonin 2A (5-HT2A) receptor (Homo sapiens, UniProt P28223); test: 5-HT2A receptor antagonist IC50 determination; type: cell-based
histamine (H1) = test: Cerep panel off-target selectivity screen, H1; type: binding; settings: 1 × 10^-5 M

serotonin 2A (5-HT2A) receptor, sequence (P28223 whole entry, species assumed): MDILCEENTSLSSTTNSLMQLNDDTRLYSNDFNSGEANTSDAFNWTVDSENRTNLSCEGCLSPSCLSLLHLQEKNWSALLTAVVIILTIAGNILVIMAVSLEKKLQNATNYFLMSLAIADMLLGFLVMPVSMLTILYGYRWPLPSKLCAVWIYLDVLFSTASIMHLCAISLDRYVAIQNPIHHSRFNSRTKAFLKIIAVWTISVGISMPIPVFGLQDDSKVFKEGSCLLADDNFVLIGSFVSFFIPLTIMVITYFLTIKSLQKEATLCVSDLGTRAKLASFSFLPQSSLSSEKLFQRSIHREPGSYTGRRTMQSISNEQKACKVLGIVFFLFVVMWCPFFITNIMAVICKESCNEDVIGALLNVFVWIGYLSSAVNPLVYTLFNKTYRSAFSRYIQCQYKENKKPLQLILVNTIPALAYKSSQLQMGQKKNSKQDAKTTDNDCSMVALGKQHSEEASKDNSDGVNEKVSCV

Structure (SMILES): CN(C)C1(CNC(=O)c2ccc3c(c2)CCN3C(=O)c2ccccc2)CCOCC1 [RPI-GLYT2–82, 1-benzoyl-N-((4-(dimethylamino)tetrahydro-2H-pyran-4-yl)methyl)indoline-5-carboxamide]
- IC50 (hGlyT2^D633E): > 10000 nM
- Reduction in potency of inhibition, D633E versus WT (hGlyT2^D633E): > 18 fold
- Peak reduction of response rate to von Frey stimulus (CCI mice [1]; CCI mice, 50 mg/kg i.p.): 30%
- Peak reduction of response rate to von Frey stimulus (CCI mice [1]; CCI mice, 100 mg/kg i.p.): 42%
- Time of maximum efficacy, mechanical allodynia (CCI mice [1]; CCI mice, 50 and 100 mg/kg i.p.): between 90 minutes and 3 hours post-administration
- Efficacy at alleviating mechanical allodynia compared to pregabalin (CCI mice [1]; pregabalin 50 mg/kg): not as efficacious
- Peak reduction of response rate to acetone stimulus (CCI mice [2]; 50 mg/kg i.p.): 59%
- Peak reduction of response rate to acetone stimulus (CCI mice [2]; 100 mg/kg i.p.): 62%
- Efficacy at alleviating cold allodynia compared to gabapentin (CCI mice [2]; 50 and 100 mg/kg): comparable efficacy to the control compound gabapentin; also recorded: equivalent efficacy
- Time of peak anti-allodynia effects, cold allodynia (CCI mice [2]; 50 and 100 mg/kg): ≤ 2 h
- Grip strength (muscle weakness) (mice; 50 mg/kg): not at 50 mg/kg
- Grip strength (muscle weakness) (mice; 250 mg/kg, recovered at 60 minutes): transient deficits in the grip-strength test; also recorded: transient muscle weakness
- Respiration frequency, minute volume (MVb), tidal volume (TVb) (naïve, uninjured mice; 50 mg/kg): did not change
- Respiratory frequency, MVb and TVb (naïve, uninjured mice; 250 mg/kg, frequency and MVb first hour, TVb first 30 minutes): transient changes
- IC50 [3]: 1900 nM
- Activity at histamine H1 (histamine (H1)): inactive
